Experimental data as given in publication PMC8268672 (Bioorganic Chemistry, 2021).
In brackets after ≈: the same amount, converted by molar mass. Like-named read-outs stand apart in the source and are kept apart here.

Columns and labels:
[1] = tested on: Cryptococcus neoformans (ATCC 9011); test: MIC, broth microdilution; assay type: cell-based; conditions: ATCC9011, read-out: Minimum inhibitory concentration (MIC), CN
In short: (§1)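 Antifungal MICs by CLSI broth microdilution in Sabouraud liquid medium. Test compounds and standard drugs are serially diluted two-fold from 512 to 0.25. The fungal broth culture is grown 24 h at 35 °C to a 0.5 McFarland turbidity, then adjusted with sterile solution to the final inoculum.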

[2] = tested on: Escherichia coli (ATCC 8739); test: MIC, broth microdilution; assay type: cell-based; conditions: ATCC8739, read-out: Minimum inhibitory concentration (MIC), EC
In short: (§2)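 Broth microdilution per CLSI in Mueller-Hinton broth, using two-fold serial dilutions of test compound and reference drugs from 512 to 0.25. Bacterial broth cultures were grown 2-6 h to 0.5 McFarland turbidity, then diluted with sterile solution to the final inoculum. MIC is reported in µg/mL.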

[3] = tested on: Escherichia coli (ATCC 8739); test: Agar disk diffusion, inhibition zone; assay type: cell-based; conditions: 100 µg/8 mm disc, triplicate, mean ± SD
In short: (§3)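 Agar disk diffusion on Mueller-Hinton agar plates seeded with a standard bacterial suspension. Test compound stock in DMSO, diluted with distilled water; 8 mm sterile filter-paper discs soaked in the solution. Ampicillin was the reference. Plates incubated at 35 °C for 24 h, in triplicate. Read-out is the average inhibition-zone diameter (mm) around each disc.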

[4] = tested on: Aspergillus niger (NCIM 2191); test: MIC, broth microdilution; assay type: cell-based; conditions: NCIM2191, read-out: Minimum inhibitory concentration (MIC), AN
In short: as §1

[5] = tested on: Klebsiella aerogenes (NCIM-2098); test: MIC, broth microdilution; assay type: cell-based; conditions: NCIM2098, read-out: Minimum inhibitory concentration (MIC), KA
In short: (§4)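 Antibacterial MICs by CLSI broth microdilution in Mueller-Hinton broth. Test compounds and standard drugs are serially diluted two-fold from 512 to 0.25. The bacterial broth culture is grown 2-6 h to a 0.5 McFarland turbidity, then adjusted with sterile solution to the final inoculum.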

[6] = tested on: Aspergillus fumigatus (NCIM 2081); test: Agar disk diffusion, inhibition zone; assay type: cell-based; conditions: 100 µg/8 mm disc, triplicate, mean ± SD
[7] = tested on: Aspergillus niger (NCIM 2191); test: Agar disk diffusion, inhibition zone; assay type: cell-based; conditions: 100 µg/8 mm disc, triplicate, mean ± SD
In short: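 For the fungal strain, discs soaked in test compound solution (DMSO stock diluted with distilled water) sat on seeded Mueller-Hinton agar. Clotrimazole was the reference. Incubation ran 48 h at 35 °C, in triplicate. Zone of growth inhibition recorded in mm as the mean diameter around each disc.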

[8] = tested on: Pseudomonas aeruginosa (MCCB 0035); test: Agar disk diffusion, inhibition zone; assay type: cell-based; conditions: 100 µg/8 mm disc, triplicate, mean ± SD
[9] = tested on: Staphylococcus aureus (ATCC 29213); test: Agar disk diffusion, inhibition zone; assay type: cell-based; conditions: 100 µg/8 mm disc, triplicate, mean ± SD
In short: as §3

[10] = tested on: Aspergillus fumigatus (NCIM 2081); test: MIC, broth microdilution; assay type: cell-based; conditions: NCIM2081, read-out: Minimum inhibitory concentration (MIC), AF
In short: as §1

[11] = tested on: Candida albicans (NCIM 2087); test: MIC, broth microdilution; assay type: cell-based; conditions: NCIM2087, read-out: Minimum inhibitory concentration (MIC), CA
In short: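 CLSI broth microdilution in Sabouraud liquid medium, with test compound two-fold serially diluted from 512 to 0.25. Fungal broth culture grown 24 h at 35 °C to 0.5 McFarland turbidity, then adjusted with sterile solution to a final […] inoculum. MIC expressed in µg/mL.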

[12] = tested on: Klebsiella aerogenes (NCIM-2098); test: Agar disk diffusion, inhibition zone; assay type: cell-based; conditions: 100 µg/8 mm disc, triplicate, mean ± SD
S. aureus DNA gyrase = S. aureus DNA gyrase (Staphylococcus aureus, UniProt P0A0K8+P20831); test: DNA Gyrase inhibition assay; assay type: biochemical
S. aureus DNA gyrase, sequence (P20831 whole entry, the tested form may be a part): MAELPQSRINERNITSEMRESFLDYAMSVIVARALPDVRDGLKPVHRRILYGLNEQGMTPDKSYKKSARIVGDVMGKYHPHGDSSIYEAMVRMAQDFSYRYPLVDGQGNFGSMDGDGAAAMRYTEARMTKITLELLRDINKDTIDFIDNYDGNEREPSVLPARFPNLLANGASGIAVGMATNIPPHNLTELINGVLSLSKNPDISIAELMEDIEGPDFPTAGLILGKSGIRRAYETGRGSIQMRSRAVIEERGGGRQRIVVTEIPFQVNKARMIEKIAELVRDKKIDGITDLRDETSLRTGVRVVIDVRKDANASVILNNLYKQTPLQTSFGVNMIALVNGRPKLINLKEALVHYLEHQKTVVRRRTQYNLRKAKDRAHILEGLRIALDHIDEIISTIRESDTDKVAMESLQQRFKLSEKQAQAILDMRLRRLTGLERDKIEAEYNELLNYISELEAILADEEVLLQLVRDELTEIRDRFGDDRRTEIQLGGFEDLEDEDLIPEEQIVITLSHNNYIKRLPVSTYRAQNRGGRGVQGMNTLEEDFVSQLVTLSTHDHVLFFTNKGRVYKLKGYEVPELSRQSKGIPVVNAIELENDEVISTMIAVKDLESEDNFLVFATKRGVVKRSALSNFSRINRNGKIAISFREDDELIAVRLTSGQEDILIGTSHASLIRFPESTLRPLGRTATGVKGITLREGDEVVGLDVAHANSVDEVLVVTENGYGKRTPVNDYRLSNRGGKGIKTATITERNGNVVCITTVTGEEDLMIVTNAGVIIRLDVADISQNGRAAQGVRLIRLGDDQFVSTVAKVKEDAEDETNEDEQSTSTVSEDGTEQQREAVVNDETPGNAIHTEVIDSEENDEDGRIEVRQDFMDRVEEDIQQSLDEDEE
S. aureus DNA gyrase, sequence (P0A0K8 whole entry, the tested form may be a part): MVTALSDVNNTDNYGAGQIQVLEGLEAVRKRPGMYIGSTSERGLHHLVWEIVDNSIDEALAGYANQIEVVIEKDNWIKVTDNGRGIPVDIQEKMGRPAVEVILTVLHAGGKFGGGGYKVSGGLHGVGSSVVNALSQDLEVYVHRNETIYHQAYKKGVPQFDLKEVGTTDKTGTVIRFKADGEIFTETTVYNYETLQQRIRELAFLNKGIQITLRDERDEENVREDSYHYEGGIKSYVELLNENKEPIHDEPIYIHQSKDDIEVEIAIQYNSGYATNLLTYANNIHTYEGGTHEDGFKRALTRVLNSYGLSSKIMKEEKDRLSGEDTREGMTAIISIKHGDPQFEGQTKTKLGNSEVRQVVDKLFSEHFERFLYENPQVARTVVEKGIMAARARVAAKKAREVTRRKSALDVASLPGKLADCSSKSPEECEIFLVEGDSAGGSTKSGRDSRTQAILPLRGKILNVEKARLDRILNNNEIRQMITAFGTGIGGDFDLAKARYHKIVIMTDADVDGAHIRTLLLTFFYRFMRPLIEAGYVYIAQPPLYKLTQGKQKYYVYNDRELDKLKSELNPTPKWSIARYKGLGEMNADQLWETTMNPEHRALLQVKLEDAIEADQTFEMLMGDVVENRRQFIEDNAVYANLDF

[13] = tested on: Streptococcus pneumonia (ATCC 49619); test: Agar disk diffusion, inhibition zone; assay type: cell-based; conditions: 100 µg/8 mm disc, triplicate, mean ± SD
[14] = tested on: Cryptococcus neoformans (ATCC 9011); test: Agar disk diffusion, inhibition zone; assay type: cell-based; conditions: 100 µg/8 mm disc, triplicate, mean ± SD
[15] = tested on: Salmonella typhimurium (NCIM-2501); test: Agar disk diffusion, inhibition zone; assay type: cell-based; conditions: 100 µg/8 mm disc, triplicate, mean ± SD
[16] = tested on: Bacillus cereus (NCIM-2458); test: Agar disk diffusion, inhibition zone; assay type: cell-based; conditions: 100 µg/8 mm disc, triplicate, mean ± SD
[17] = tested on: Lactobacillus casei (NCIM-2651); test: Agar disk diffusion, inhibition zone; assay type: cell-based; conditions: 100 µg/8 mm disc, triplicate, mean ± SD
[18] = tested on: Staphylococcus aureus (ATCC 29213); test: MIC, broth microdilution; assay type: cell-based; conditions: ATCC29213, read-out: Minimum inhibitory concentration (MIC), SA
In short: as §4

[19] = tested on: Pseudomonas aeruginosa (MCCB 0035); test: MIC, broth microdilution; assay type: cell-based; conditions: read-out: Minimum inhibitory concentration (MIC), PA
In short: as §2

[20] = tested on: Bacillus cereus (NCIM-2458); test: MIC, broth microdilution; assay type: cell-based; conditions: NCIM2458, read-out: Minimum inhibitory concentration (MIC), BC
In short: as §2

[21] = tested on: Candida albicans (NCIM 2087); test: Agar disk diffusion, inhibition zone; assay type: cell-based; conditions: 100 µg/8 mm disc, triplicate, mean ± SD
Vero cells = conditions: Vero cell cultures; microscopically detectable alteration of normal cell morphology
[22] = tested on: Madin Darby canine kidney (MDCK) cells; conditions: dog
Adeno virus-2 = test: CPE reduction assay in HEL cells; assay type: cell-based; conditions: read-out: Antiviral EC50, Adeno virus-2
Vaccinia virus = test: microbe, parasite or virus in culture; assay type: cell-based; conditions: Orthopoxvirus vaccinia, HEL, read-out: Antiviral EC50, Vaccinia virus
[23] = tested on: Influenza A/H3N2 A/HK/7/87; test: CPE reduction assay in MDCK cells; assay type: cell-based; conditions: Influenza A virus
Yellow Fever virus = test: microbe, parasite or virus in culture; assay type: cell-based; conditions: Yellow fever virus, Vero, read-out: Antiviral EC50, Yellow Fever virus
Reovirus-1 = test: CPE reduction assay in Vero cells; assay type: cell-based; conditions: read-out: Antiviral EC50, Reovirus-1
[24] = tested on: Influenza A/H1N1 A/Ned/378/05; test: CPE reduction assay in MDCK cells; assay type: cell-based; conditions: Influenza A virus
Para-influenza-3 virus = test: CPE reduction assay in Vero cells; assay type: cell-based, Parainfluenza-3 virus; conditions: Vero, read-out: Antiviral EC50, Para-influenza-3 virus
Punta Toro virus = test: CPE reduction assay in Vero cells; assay type: cell-based; conditions: read-out: Antiviral EC50, Punta Toro virus
MT4 cells = conditions: MT4 cell cultures; colorimetric MTT cell viability assay
Coxsackie virus B4 = test: CPE reduction assay in Vero cells; assay type: cell-based; conditions: Enterovirus B, read-out: Antiviral EC50, Coxsackie virus B4
Sindbis virus = test: CPE reduction assay in Vero cells; assay type: cell-based; conditions: read-out: Antiviral EC50, Sindbis virus
Influenza B B/Ned/537/05 = test: CPE reduction assay in MDCK cells; assay type: cell-based; conditions: Influenza B virus, read-out: Antiviral EC50, Influenza B B/Ned/537/05, MTS
[25] = tested on: Human embryonic lung (HEL) cells; conditions: HEL cell cultures; microscopically detectable alteration of normal cell morphology
Human Coronavirus (229E) = test: CPE reduction assay in HEL cells; assay type: cell-based; conditions: read-out: Antiviral EC50, Human Coronavirus (229E)
[26] = read-out: Antiviral EC50, Influenza A/H3N2 A/HK/7/87, MTS
[27] = read-out: Antiviral EC50, Influenza A/H3N2 A/HK/7/87, visual CPE score
[28] = read-out: Antiviral EC50, Influenza A/H1N1 A/Ned/378/05, MTS
[29] = read-out: Antiviral EC50, Influenza A/H1N1 A/Ned/378/05, visual CPE score

Row | SMILES | MIC [1] [µg/mL] | MIC [2] [µg/mL] | Diameter of growth inhibition zone, EC [3] [mm] | MIC [4] [µg/mL] | MIC [5] [µg/mL] | Diameter of growth inhibition zone, AF [6] [mm] | Diameter of growth inhibition zone, AN [7] [mm] | Diameter of growth inhibition zone, PA [8] [mm] | Diameter of growth inhibition zone, SA [9] [mm] | MIC [10] [µg/mL] | MIC [11] [µg/mL] | Diameter of growth inhibition zone, KA [12] [mm] | Diameter of growth inhibition zone, SP [13] [mm] | Diameter of growth inhibition zone, CN [14] [mm] | Diameter of growth inhibition zone, ST [15] [mm] | Diameter of growth inhibition zone, BC [16] [mm] | Diameter of growth inhibition zone, LC [17] [mm] | MIC [18] [µg/mL] | MIC [19] [µg/mL] | MIC [20] [µg/mL] | other results
1 | Cc1ccc(S(=O)(=O)N2C(=O)CSC2c2ccc(F)cc2)cc1 (stereo not shown) [5j, 2-(4-Fluorophenyl)-3-[(4-methylphenyl)sulfonyl]-1,3-thiazolidin-4-one] | 4 (≈ 11.4 µM) | 2 (≈ 5.69 µM) | 25.9 ± 0.32 | 8 (≈ 22.8 µM) | 16 (≈ 45.5 µM) | 19 ± 1.2 | 19 ± 0.6 | 25 ± 1.5 | 23 ± 1.1 | 4 (≈ 11.4 µM) | 4 (≈ 11.4 µM) | 14 ± 0.94 | 10 ± 0.6 | 13 ± 1.5 | 18 ± 0.3 | 18 ± 0.5 | 19 ± 0.5 | 4 (≈ 11.4 µM) | 2 (≈ 5.69 µM) | 8 (≈ 22.8 µM) | IC50 (S. aureus DNA gyrase): 4.26 µM; Diameter of growth inhibition zone, CA [21]: 21 ± 0.9 mm
2 | Cc1ccc(S(=O)(=O)N2C(=O)CSC2c2cccc([N+](=O)[O-])c2)cc1 (stereo not shown) [5p, 3-[(4-Methylphenyl)sulfonyl]-2-(3-nitrophenyl)-1,3-thiazolidin-4-one] | 2 (≈ 5.28 µM) | 32 (≈ 84.6 µM) | 16 ± 0.69 | 8 (≈ 21.1 µM) | 16 (≈ 42.3 µM) | 20 ± 1.1 | 20 ± 0.9 | 14 ± 1.1 | 16 ± 0.9 | 8 (≈ 21.1 µM) | 4 (≈ 10.6 µM) | 14 ± 0.75 | 08 ± 0.87 | 19 ± 1.0 | 12 ± 0.1 | 10 ± 0.4 | 12 ± 1.56 | 32 (≈ 84.6 µM) | 64 (≈ 169 µM) | 64 (≈ 169 µM) | Minimum cytotoxic conc. (Vero cells): >100 µM; Cytotoxicity, Minimum cytotoxic conc. [22]: >100 µM; EC50 (Adeno virus-2): > 100 µM; EC50 (Vaccinia virus): > 100 µM; EC50 [23, 26]: > 100 µM; EC50 [23, 27]: > 100 µM; EC50 (Yellow Fever virus): > 100 µM; EC50 (Reovirus-1): > 100 µM; EC50 [24, 28]: > 100 µM; EC50 [24, 29]: > 100 µM; EC50 (Para-influenza-3 virus): > 100 µM; EC50 (Punta Toro virus): > 100 µM; Minimum cytotoxic conc. (MT4 cells): >125 µM; EC50 (Coxsackie virus B4): > 100 µM; EC50 (Sindbis virus): > 100 µM; EC50 (Influenza B B/Ned/537/05): > 100 µM; Minimum cytotoxic conc. [25]: >100 µM; Diameter of growth inhibition zone, CA [21]: 22 ± 1.2 mm; EC50 (Human Coronavirus (229E)): > 100 µM
3 | Cc1ccc(S(=O)(=O)N2C(=O)CSC2c2ccc([N+](=O)[O-])cc2)cc1 (stereo not shown) [5q, 3-[(4-Methylphenyl)sulfonyl]-2-(4-nitrophenyl)-1,3-thiazolidin-4-one] | 2 (≈ 5.28 µM) | 16 (≈ 42.3 µM) | 17 ± 1.2 | 4 (≈ 10.6 µM) | 32 (≈ 84.6 µM) | 21 ± 0.63 | 22 ± 0.46 | 18 ± 1.2 | 18 ± 1.2 | 4 (≈ 10.6 µM) | 4 (≈ 10.6 µM) | 12 ± 0.4 | 10 ± 0.45 | 19 ± 1.3 | 10 ± 1.1 | 12 ± 0.6 | 14 ± 0.4 | 32 (≈ 84.6 µM) | 32 (≈ 84.6 µM) | 32 (≈ 84.6 µM) | Minimum cytotoxic conc. (Vero cells): >100 µM; Cytotoxicity, Minimum cytotoxic conc. [22]: >100 µM; EC50 (Adeno virus-2): > 100 µM; EC50 (Vaccinia virus): > 100 µM; EC50 [23, 26]: > 100 µM; EC50 [23, 27]: > 100 µM; EC50 (Yellow Fever virus): > 100 µM; EC50 (Reovirus-1): > 100 µM; EC50 [24, 28]: > 100 µM; EC50 [24, 29]: > 100 µM; EC50 (Para-influenza-3 virus): > 100 µM; EC50 (Punta Toro virus): > 100 µM; Minimum cytotoxic conc. (MT4 cells): >125 µM; EC50 (Coxsackie virus B4): > 100 µM; EC50 (Sindbis virus): > 100 µM; EC50 (Influenza B B/Ned/537/05): > 100 µM; Minimum cytotoxic conc. [25]: >100 µM; Diameter of growth inhibition zone, CA [21]: 23 ± 1.2 mm; EC50 (Human Coronavirus (229E)): > 100 µM
